Screen size: about 2,500 compounds; about 460 (18%) were called active.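 Rule for the calls: active = mean activation above a cutoff of low control average plus 3 SD from the earlier screen (cut at about 12% in these data); inactive = the rest.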 Only a sample is shown.

The nature of this test: compound fluorescence interference without thin filaments, confirmation, artefact control for cardiac RTF calcium sensitizer project, biochemical (AID 504382). Conditions: IANBD fluorescence interference counterscreen, buffer, EC20 Ca2+; at 7.2 µM; hits give high values; scaled: EC20 calcium 0, EC100 calcium 100. The gist of the method: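 Technique: fluorescence, 480/540 nm / Medium: MOPS-based buffer with KCl, MgCl2, EGTA, NTA, DTT, pH 7.2 / Probe or stimulus: calcium at EC20 level, 0.472 mM final / Repeats: triplicate wells per compound / Times: 15 min compound exposure at 25 °C / Measure: compound fluorescence interference relative to control well signal range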
Consider `Cn1c2c(c(=O)n(C)c1=O)C(C(F)(F)F)(C(F)(F)F)N=C(CCC1CCCCC1)N2`, for which the fluorescence artifact activation is 0.01% (inactive).

For the compound `Cc1ccc(C)c(C2=NNC(=O)CC2)c1`, the fluorescence artifact activation is 0.16% (inactive). As for `CC(C)NC(=O)/C(C#N)=C/c1ccc(N(C)C)o1`, the fluorescence artifact activation was 0.18% (inactive). Consider `CCN(CC)C(=O)C(=O)c1c(-c2ccccc2)[nH]c2ccccc12`, for which the fluorescence artifact activation is 6.52% (inactive). With `S=C(Nc1cc(Cl)ccc1Oc1ccccc1)N1CCN(c2ccccn2)CC1` the figure was 23.1% (active). Consider `CCOc1cc(C2C3=C(CCCC3=O)N(C)C3=C2C(=O)CCC3)cc(Cl)c1O`, for which the fluorescence artifact activation is -0.02% (inactive).

Turning to `O=C(c1cn(-c2ccccc2)nc1-c1ccc(Br)cc1)N1CCOCC1`, the fluorescence artifact activation is 0.32% (inactive).

`COc1cc(/C=C/C=C2/CC/C(=C/C=C/c3ccc(O)c(OC)c3)C2=O)ccc1O`: the fluorescence artifact activation is 7.81% (inactive). Regarding `CC(=O)Nc1ccc(N2C(=O)CSC2c2ccc(F)cc2)cc1` (stereo not given), the fluorescence artifact activation is 47.7% (active). Turning to `COc1cc(Cl)c(S(=O)(=O)NCc2ccccn2)cc1Cl`, the fluorescence artifact activation is -0.05% (inactive). As to `NS(=O)(=O)c1ccc(N2N=C(c3ccccc3)CC2c2ccccc2)cc1` (stereo not given), the fluorescence artifact activation was 15.1% (active). In the case of `CCOC(=O)c1cc(C#N)c(SCC(=O)c2cc(C#N)c(SC)nc2C)[nH]c1=O`, the fluorescence artifact activation was 6.31% (inactive). In the case of `Cc1ccc(CNC(=O)CC(C)S(=O)(=O)c2ccc3c(c2)NC(=O)CS3)o1` (stereo not given), the fluorescence artifact activation is 45.8% (active). In the case of `COc1ccccc1-c1sc2ccccc2c1-c1ccc(Br)nc1`, the fluorescence artifact activation is 0.93% (inactive). Turning to `CSc1nnnn1-c1c(C)cc(C)cc1C`, the fluorescence artifact activation was 0.04% (inactive). With `O=C(CSc1ccc(Cl)cc1)Nc1nnc(-c2cccc([N+](=O)[O-])c2)s1` the figure was 0.01% (inactive). On to `Cc1cc(N2CCN(c3nc(-c4ccc([N+](=O)[O-])cc4)cs3)CC2)c2ccccc2n1`, for which the fluorescence artifact activation is 3.28% (inactive). As for `CN(C)CCOc1ccccc1C(C)(C)C`, the fluorescence artifact activation is 0.06% (inactive).

As for `Cc1ccc(N=Nc2c(O)n(CN3CCOCC3)c3ccccc23)cc1`, the fluorescence artifact activation was 4.5% (inactive). With `CCN(CC)c1ccc(C=C2SC(=S)NC2=O)cc1` the figure was 19.1% (active); with `CC(C)CC1=NN2C(=N)/C(=C\c3coc4ccccc4c3=O)C(=O)N=C2S1`, 2.69% (inactive). Regarding `CN(C)c1ccc(/C=C2\Oc3ccc(C#Cc4cccc(N)c4)cc3C2=O)cc1`, the fluorescence artifact activation is 0.09% (inactive). Turning to `COc1ccc(N2C(=O)[C@@H]3[C@H](C2=O)[C@H](C(C)=O)N2c4ccccc4C=C[C@@H]32)cc1`, the fluorescence artifact activation is 0.08% (inactive). With `COc1ccc(CN2CCN(C(=O)c3ccccc3F)CC2)c(OC)c1OC`, the fluorescence artifact activation was 14.3% (active). Regarding `Cn1nnc(NC(=S)NC(=O)/C=C/c2ccco2)n1`, the fluorescence artifact activation was 0.78% (inactive). With `Cc1ccc(-c2nc(C)sc2CC(=O)O)cc1` the figure was 14.7% (active). With `CC(C)Cn1c(N)c(C(=O)COC(=O)c2cc(F)cc(F)c2)c(=O)n(C)c1=O`, the fluorescence artifact activation is 40.2% (active).

On to `CCCCC1OC2(C)OC(=N)C1(C#N)C(C#N)(C#N)C2c1ccccc1` (stereo not given), for which the fluorescence artifact activation is 0.23% (inactive).

On to `CCOC(=O)C(C)(C)Sc1nc2c(cnn2-c2ccc(Cl)cc2)c(=O)[nH]1`, for which the fluorescence artifact activation was 71.5% (active). For `Cc1cc(/C=C2\SC(=S)N(C)C2=O)c(C)n1-c1ccccc1O`, the fluorescence artifact activation is 3.34% (inactive). Regarding `CC(=O)c1cc(NC(=O)c2ccc(C)cc2)c(=O)oc1/C=C/N(C)C`, the fluorescence artifact activation is 15.6% (active). Then `CC(C)Sc1nc2ccc(Br)cc2[nH]1`, with 10.8% (inactive); and `Cc1cc(/C=C2\SC(=S)N(Cc3ccco3)C2=O)c(C)n1-c1ccccc1`, with 3.1% (inactive).

For `CCN(c1ccccc1)S(=O)(=O)c1ccc(OC)c(NC(=O)Cn2cnc3c2c(=O)n(C)c(=O)n3C)c1`, the fluorescence artifact activation was 0.38% (inactive). As to `CCN1/C(=C\C=C(C(C)=O)C(C)=O)Sc2ccccc21`, the fluorescence artifact activation is 0.42% (inactive). As to `Cc1ccc(NS(=O)(=O)c2ccc(C(=O)N3CCN(c4ncccn4)CC3)cc2)cc1`, the fluorescence artifact activation was 0.15% (inactive). For `CC1=CC=CN2CC(O)CN=C12` (stereo not given), the fluorescence artifact activation is 3.77% (inactive). `COCCNC(=O)C(c1ccc(C)o1)N(Cc1ccc(F)cc1)C(=O)Cn1nnc2ccccc21` (stereo not given): the fluorescence artifact activation is 0.43% (inactive). For `COc1ccc(NC(=O)CS(=O)(=O)c2cccc(Cl)c2)cc1`, the fluorescence artifact activation is 0.13% (inactive).

Turning to `Cc1cc(/C=C2/C(=O)N(C)C(=S)N2C)ccc1N1CCCC1`, the fluorescence artifact activation is 23.6% (active). On to `O=c1oc2ccccc2cc1-c1nc(-c2cccs2)cs1`, for which the fluorescence artifact activation was -0.04% (inactive).

As to `CN1CCN(c2ccc(-c3cccc(NC(=O)COc4ccccc4)c3)nn2)CC1`, the fluorescence artifact activation is 9.37% (inactive). `CN(C)c1ccc(NC2=C([N+](=O)[O-])CS(=O)(=O)C2)cc1`: the fluorescence artifact activation was 3.15% (inactive). With `CCN(CC(=O)Nc1c(F)cccc1F)C(=O)CNC(=O)COc1ccccc1`, the fluorescence artifact activation was -0.06% (inactive).

In the case of `CCCN(CCC)CC(O)Cn1cc(/C=C/C(=O)c2cccs2)c2ccccc21` (stereo not given), the fluorescence artifact activation was 0.1% (inactive). In the case of `CC(C)(C)c1ccc(C(=O)Nc2cccc3ncccc23)cc1`, the fluorescence artifact activation was 0.15% (inactive). `Cc1cc(/C=C2\NC(=S)N(C)C2=O)ccc1N1CCCC1`: the fluorescence artifact activation was 2.17% (inactive). Take `O=C1c2cccc3c(O)ccc(c23)C(=O)N1Cc1ccccc1`: the fluorescence artifact activation was 11.9% (active). With `C=CCn1c(O)c(CN2CCN(Cc3ccccc3)CC2)c(C)c(C#N)c1=O` the figure was 0.03% (inactive); with `C[C@H](CO)N1C[C@H](C)[C@@H](CN(C)S(=O)(=O)c2cccs2)Oc2c(NC(=O)Nc3ccc4c(c3)OCO4)cccc2C1=O`, 2.08% (inactive). With `O=S(=O)(c1ccc(F)cc1)N1CN(Cc2ccco2)c2nc3ccccc3nc21`, the fluorescence artifact activation is 8.07% (inactive). For `CC1(C)c2[nH]c3ccccc3c2C[C@H]2C(=O)N(Cc3ccc(F)cc3)C(=O)N21`, the fluorescence artifact activation was 0% (inactive). On to `CCOc1ccc(CCNC(=O)c2ccc(CNS(=O)(=O)c3ccccc3)cc2)cc1OCC`, for which the fluorescence artifact activation was 0.06% (inactive). Turning to `COc1ccc(N(CC(=O)Nc2ccccc2C(=O)NCC(C)C)S(C)(=O)=O)cc1`, the fluorescence artifact activation was 0.65% (inactive). Regarding `CN(C)/C=C/C(=O)c1ccc(Br)s1`, the fluorescence artifact activation is 0.3% (inactive). With `CCn1c(SCC(=O)NNC(=O)c2ccco2)nnc1-c1ccco1`, the fluorescence artifact activation was -0.04% (inactive). For the compound `CCOCCCNS(=O)(=O)c1ccc(NC(=O)c2ccc(OC)c([N+](=O)[O-])c2)cc1`, the fluorescence artifact activation is 0.52% (inactive). Consider `Cc1cccc(C)c1OCC(C)N` (stereo not given), for which the fluorescence artifact activation is 4.83% (inactive). As for `S=C(Nc1ccc(N2CCOCC2)cc1)Nc1ccc2nc(-c3ccco3)c(-c3ccco3)nc2c1`, the fluorescence artifact activation was 8.46% (inactive).

In the case of `Cc1c(C(=O)NCc2ccco2)cccc1[N+](=O)[O-]`, the fluorescence artifact activation was 4.18% (inactive).

Source of the values: PubChem BioAssay AID504382 (The Scripps Research Institute Molecular Screening Center, 2011).
